A selection: hits, their analogues and other compounds. The true share with any hit is near 2%.
IMP-1 inhibitor: IMP-1 metallo-beta-lactamase inhibitors, primary screen, biochemical, epi-absorbance readout, Pseudomonas aeruginosa enzyme; metallo-beta-lactamase IMP-1 (Pseudomonas aeruginosa); purified IMP-1, nitrocefin hydrolysis, epi-absorbance fluorescence; inhibition, % at 5.6 µM; 290,000 tested, 0.45% active; AID 1556, 2009;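 active means inhibition above the mean plus 3 SD of all compounds in the same screening run, cut at about 4.5% in these data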;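 further: 0% = IMP-1 with DMSO and 100% = DMSO wells lacking enzyme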
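System: purified IMP-1; amount: IMP-1 0.2 nM before substrate addition; compound: single dose, 5.6 µM; times: 25 °C, 15 min preincubation, 25 min reaction; signal: Epi-absorbance via hydrolysed-nitrocefin quenching of white-plate fluorescence, 480/530 nm, EDTA stop; benchmarks: DMSO with and without IMP-1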
PvdQ inh: P. aeruginosa PvdQ acylase inhibitors, primary screen, biochemical, fluorescence, plate reader and imaging, single point; purified PvdQ acylase; AID 488965, 2010; PvdQ acylase [Pseudomonas aeruginosa LESB58]; inhibition, % at 10 µM; 340,000 tested, 0.063% active; in the data active means inhibition above about 30%, passing the limit was not always enough;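 further: 0% = vehicle neutral wells and 100% = reference inhibitor wells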
HKDC1 inh: HKDC1 hexokinase inhibitors, primary screen, biochemical, fluorescence, uHTS; Q2TB90; recombinant HKDC1, G6PDH/diaphorase resazurin coupled fluorescence; inhibition, % at 20 µM; 340,000 tested, 0.16% active; AID 493160, 2011;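 active means inhibition above about 35% when tested at 20 µM, limit read from the data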;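 further: plate controls were DMSO wells with enzyme for no effect and DMSO wells lacking enzyme for full effect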
Target sequence (Q2TB90 whole entry, looked up): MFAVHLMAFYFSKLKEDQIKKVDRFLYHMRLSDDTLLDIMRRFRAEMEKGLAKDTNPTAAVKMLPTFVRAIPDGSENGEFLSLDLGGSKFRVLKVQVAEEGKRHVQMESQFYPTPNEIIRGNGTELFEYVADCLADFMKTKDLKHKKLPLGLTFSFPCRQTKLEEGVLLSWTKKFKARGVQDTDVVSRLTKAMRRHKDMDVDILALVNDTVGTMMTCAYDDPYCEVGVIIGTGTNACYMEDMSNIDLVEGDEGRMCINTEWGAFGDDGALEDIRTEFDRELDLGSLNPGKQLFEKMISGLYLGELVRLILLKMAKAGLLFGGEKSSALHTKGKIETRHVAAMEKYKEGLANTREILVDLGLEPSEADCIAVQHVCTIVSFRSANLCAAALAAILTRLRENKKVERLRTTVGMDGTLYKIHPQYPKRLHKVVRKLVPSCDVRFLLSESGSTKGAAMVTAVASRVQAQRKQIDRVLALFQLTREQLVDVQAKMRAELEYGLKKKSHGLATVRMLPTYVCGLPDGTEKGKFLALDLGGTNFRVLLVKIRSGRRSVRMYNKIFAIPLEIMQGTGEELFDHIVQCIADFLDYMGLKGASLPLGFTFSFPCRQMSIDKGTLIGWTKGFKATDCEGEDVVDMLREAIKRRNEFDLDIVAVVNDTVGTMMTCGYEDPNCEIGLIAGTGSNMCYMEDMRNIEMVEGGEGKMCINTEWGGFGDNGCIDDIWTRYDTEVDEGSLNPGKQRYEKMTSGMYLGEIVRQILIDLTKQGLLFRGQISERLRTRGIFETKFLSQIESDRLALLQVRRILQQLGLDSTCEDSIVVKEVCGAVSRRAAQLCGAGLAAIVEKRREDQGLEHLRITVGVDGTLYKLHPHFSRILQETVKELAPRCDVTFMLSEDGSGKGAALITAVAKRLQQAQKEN
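System: Recombinant HKDC1 hexokinase | Amount: HKDC1 at 5 µg/mL | Reagent: Glucose with 1 mM ATP | Doses: Single 20 µM dose | Incubation: Reaction time 90 min, room temperature, protected from light | Signal: Coupled resazurin fluorescence, excitation 525 nm, emission 613 nm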
ATG4B inhibitor: ATG4B protease inhibitors, primary screen, biochemical, fluorescence, uHTS; inhibition, % at 8.33 µM; Cysteine protease ATG4B (Homo sapiens), Q9Y4P1; ATG4B cleavage of LC3-PLA2, NBD-HPC fluorescence, 1 h; 340,000 tested, 0.51% active; in the data active means inhibition above about 40%
VIM-2 inh: VIM-2 metallo-beta-lactamase inhibitors, primary screen, biochemical, epi-absorbance readout, Pseudomonas aeruginosa enzyme; purified VIM-2, nitrocefin hydrolysis, epi-absorbance fluorescence; inhibition, % at 5.6 µM; 290,000 tested, 0.89% active; AID 1527, 2009;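 active means inhibition above the mean of all tested compounds plus 3 SD, cutoff set per screening run, cut at about 7.5% in these data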;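 further: red hydrolysis product quenches plate fluorescence so inhibitors raise well fluorescence; 0% = enzyme with DMSO and 100% = DMSO without enzyme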
beta cell repl: inducers of MIN6 beta-cell proliferation, primary screen, ATP luminescence, uHTS | MIN6 cells proliferation, ATPlite luminescence, 48 h; cells starved in 0.2% serum; 100% = growth in 10% serum | proliferation, % at 10 µM | 330,000 tested, 0.29% active | AID 2380, 2010;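 active means compounds whose signal lies at least 3.5 SD above the mean of all wells on their plate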;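 further: 0% = DMSO-treated cells in low-serum medium and 100% = 10% serum control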
ATG4B confirm: ATG4B protease inhibitors, retest, confirmation, biochemical, fluorescence, single concentration; shares compounds with ATG4B inhibitor; ATG4B protease fluorescent substrate cleavage assay; inhibition, % at 8.33 µM; 320 tested, 92% active; AID 504757, 2011; in the data active means inhibition above about 39%
PLA2 ctr: PLA2 enzyme inhibition, counter-screen for ATG4B inhibitor project, biochemical, single concentration, uHTS hits; shares compounds with ATG4B inhibitor; inhibition, % at 8.33 µM; 1,600 tested, 66% active; purified PLA2, NBD-C6-HPC fluorescence, 45 min; in the data active means inhibition above about 50%
An asterisk follows results filed as active; · = no result shown.

SMILES | IMP-1 inhibitor | PvdQ inh | HKDC1 inh | ATG4B inhibitor | VIM-2 inh | beta cell repl | PLA2 ctr | others
Cc1cc(=O)oc2cc(OCC(=O)Nc3cccc(S(=O)(=O)N(C)C)c3)ccc12 | -2.9 | -5.3 | -15.1 | 40.0* | -3.8 | 3.1 | -0.6
CCOc1ccc(C2=CS/C(=C(\C#N)c3nnc4n3CCCCC4)N2CC)cc1 | -2.5 | -2.5 | -7.3 | 48.4* | -0.7 | -3.1 | 42.5 | ATG4B confirm=72.0*
CCC(CC)C1=NN2C(=N)/C(=C\c3cc(C)n(-c4cccc(C)c4)c3C)C(=O)N=C2S1 | -2.0 | -27.7 | 4.6 | 58.9* | 0.7 | -0.8 | 8.8 | ATG4B confirm=47.8*
Cc1ccc(O)c(-c2cc(-c3ccccc3[N+](=O)[O-])[nH]n2)c1 | -1.4 | -11.4 | -4.7 | 73.3* | -1.8 | 0.0 | 66.5*
COc1cc2c(cc1OC)-c1cc(Nc3ccccc3C)nc(=O)n1CC2 | -3.2 | -9.9 | 0.6 | 0.1 | -0.4 | 7.1 | ·
Nc1c(C=C2C=CC(=O)C=C2)c(=O)nc2snc(SCc3ccccc3)n12 | -3.3 | 2.6 | 5.8 | 40.4* | -2.1 | -2.4 | 31.6 | ATG4B confirm=76.3*
Cc1cccc(NC(=O)COC(=O)c2n[nH]c3ccccc23)c1C | · | -15.1 | -5.8 | 45.4* | · | -2.0 | 51.8*
COc1cccc(CNC(=S)Nc2cccc(Cl)c2C)c1 | -2.4 | -13.4 | 4.1 | 54.1* | -1.3 | -3.9 | 65.3*
Cc1ccccc1CSc1nnnn1-c1ccc(C(N)=O)cc1 | -2.1 | -10.9 | 2.8 | 57.5* | -2.3 | 4.3 | 54.2*
CNC(=O)c1ccccc1NC(=O)C1CC(=O)N(C(C)C)C1 (stereo not drawn) | -2.6 | -1.0 | 4.9 | -1.2 | -0.8 | -0.8 | ·
COCCN1C(=O)N[C@@H](c2cccc(F)c2)C(C(=O)OC)=C1C | · | -7.5 | -3.5 | -8.0 | · | -3.6 | ·
CSc1nc(N2CCOCC2)c2c3c(sc2n1)CCC3 | 2.2 | -10.2 | 6.3 | 48.6* | 3.4 | 0.6 | 50.2*
CCOc1cc(C(N)=O)cc(Cl)c1OCc1ccccc1 | -2.4 | 0.0 | -0.6 | 49.0* | -2.8 | 0.2 | 70.7*
CC[C@@]12C(=O)N(c3ccc(C)cc3)C(=O)N1[C@H](c1ccc(OC)cc1)[C@@H]1C(=O)N(C(C)(C)C)C(=O)[C@@H]12 | -2.5 | -2.8 | -4.8 | -12.2 | -0.2 | 1.0 | ·
NC(=O)N/N=C/c1coc2ccc3ccccc3c2c1=O | -3.5 | -15.0 | -4.2 | 8.6 | -3.0 | -3.8 | ·
Cc1ccc(Cl)c(NC(=O)CN2CCNC(=O)C2)c1Cl | -2.2 | 5.3 | -0.7 | -1.5 | -0.8 | -0.7 | ·
CCOC(=O)c1ccc(N=C2SC(C(=O)Nc3ccc(C(=O)O)cc3)CC(=O)N2Cc2cccs2)cc1 (stereo not drawn) | 0.1 | -13.9 | -7.1 | 55.4* | 0.6 | -3.2 | 55.2*
O=C(/C=C/c1ccc(S(=O)(=O)NCc2ccco2)cc1)NCc1cccc(Cl)c1 | 0.9 | -1.9 | -3.5 | 52.3* | 4.0 | 0.0 | 61.9*
COc1cc(/C=N/Nc2nn3cnnc3c3ccccc23)ccc1O | -5.2 | -10.6 | -3.5 | -10.4 | 0.7 | -4.5 | ·
COC(=O)c1c(C(=O)OC)c(-c2ccc(OC)cc2)n2c1CS(=O)(=O)C2 | -3.8 | -10.5 | -0.4 | -3.8 | 1.0 | 0.0 | ·
CCCCCCCOC(=O)C[N+](C)(C)CCOC1CC2CCC1(C)C2(C)C (stereo not drawn) | 0.8 | -15.7 | -6.5 | 52.7* | -1.8 | · | 41.0 | ATG4B confirm=47.8*
O=C(CN1C(=O)CSc2ccc(S(=O)(=O)N3CCCCC3)cc21)NCc1ccccc1Cl | -3.4 | -10.8 | 8.3 | 18.4 | -3.8 | -4.6 | ·
COc1ccc(-c2coc3cc4oc(=O)c(CC(=O)O)c(C)c4cc23)cc1 | 0.4 | -14.7 | 26.3 | 9.3 | -4.3 | -4.2 | ·
N=C1C(c2nc3ccccc3c(=O)[nH]2)=C(O)CN1c1ccccc1 | -6.9 | · | · | · | -2.1 | · | ·
COc1ccc(C(=O)On2c(-c3ccc(Br)cc3)nc3ccccc3c2=O)cc1 | -3.8 | -3.7 | 1.8 | 55.9* | -1.3 | -5.9 | 65.5*
SMILES | IMP-1 inhibitor | PvdQ inh | HKDC1 inh | ATG4B inhibitor | VIM-2 inh | beta cell repl | PLA2 ctr | others
CCN(CC)c1ccc2cc(-c3nnc(-c4ccc(Br)cc4)o3)c(=O)oc2c1 | -1.8 | · | · | · | -2.5 | · | ·
COc1ccc(C2c3sc(=O)[nH]c3SCC2C(N)=O)cc1 (stereo not drawn) | 4.1 | -6.4 | -4.7 | 5.1 | 3.2 | 0.1 | ·
COC(=O)C(C)NC(=O)c1ccc(C(C)(C)C)cc1 (stereo not drawn) | -5.4 | -6.5 | 10.6 | 6.2 | -2.8 | -2.5 | ·
C=CCNc1cnn(-c2ccc(C)cc2)c(=O)c1Sc1ccc(C)cc1 | -0.8 | -11.8 | -1.7 | 5.4 | 0.9 | 0.8 | ·
CCOc1ccc(C2=NNC(c3cccs3)=Nc3ccc(OC)cc32)cc1 | -1.9 | 2.3 | 2.8 | 58.7* | -2.9 | -5.6 | 72.7*
CN1CCC2(CC1)N=C(c1ccc(F)cc1)C(=S)N2C(=O)c1ccc(C(C)(C)C)cc1 | -0.5 | 3.3 | -0.4 | 44.6* | -1.1 | 0.0 | 9.7
Clc1cccc2c1CCN(Cc1nc(-c3cnccn3)no1)C2 | -0.3 | -13.3 | 2.6 | -3.4 | -4.1 | -3.5 | ·
COc1ccc2c(c1)[C@@H]1[C@H](CO2)[C@H](c2ccccc2)[C@]2(C)C(=O)Nc3ccc(C)cc3C(=O)N12 | · | -17.2 | 0.5 | 46.4* | · | -8.0 | 70.7*
COc1ccc2cc(CN(Cc3cccs3)Cc3nnnn3Cc3ccccc3)c(=O)[nH]c2c1 | -2.2 | 3.2 | 2.8 | 51.1* | -3.3 | -3.6 | 53.7*
COc1ccc2oc(C(=O)N3CCc4ccccc43)c(C)c2c1 | 1.8 | -5.1 | -1.1 | 2.1 | 5.1 | -6.3 | ·
COc1ccc(CNc2ccc(-c3ccccc3OC)nn2)cc1 | 0.5 | -3.7 | -3.9 | 48.4* | 1.0 | -2.3 | 3.0
Oc1ccccc1CC=NC1CCCCC1 | · | -8.3 | 1.4 | 9.7 | · | · | ·
CCOC(=O)N1CCN(Cc2cc(=O)oc3cc4c(cc23)CCC4)CC1 | -2.3 | -5.4 | 2.2 | 1.5 | 0.2 | -3.7 | ·
COc1cc(OC)cc(C(=O)NCCCNC(=O)c2ccccn2)c1 | -5.0 | -8.9 | -5.0 | 4.1 | -2.7 | 0.2 | ·
